Assay results taken from ChEMBL document CHEMBL5126648, “Charting the Chemical Space of Acrylamide-Based Inhibitors of zDHHC20” (ACS Med Chem Lett, 2022).
The source made the active and inactive calls. The rule behind the calls is not given here.

Key:
[1] = target: T1, Palmitoyltransferase ZDHHC20 (Homo sapiens) (UniProt Q5W0Z9); assay: Binding affinity to human myc-His6-tagged zDHHC20 expressed in HEK293T cells at 1 uM measured after 1 hr by TAMRA-azide-labelled in-gel fluorescence analysis; assay type: cell-based
T1 sequence (whole entry): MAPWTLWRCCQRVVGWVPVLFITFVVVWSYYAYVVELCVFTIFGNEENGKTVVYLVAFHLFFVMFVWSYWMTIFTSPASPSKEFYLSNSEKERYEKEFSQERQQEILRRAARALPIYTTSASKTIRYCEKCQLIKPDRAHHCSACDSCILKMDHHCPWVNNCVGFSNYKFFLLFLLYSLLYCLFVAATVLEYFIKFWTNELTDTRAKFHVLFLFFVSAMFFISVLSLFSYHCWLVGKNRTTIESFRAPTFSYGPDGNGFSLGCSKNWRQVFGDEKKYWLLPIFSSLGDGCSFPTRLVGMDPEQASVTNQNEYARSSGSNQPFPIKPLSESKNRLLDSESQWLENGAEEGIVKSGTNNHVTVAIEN
How it was run: (§1)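 Myc-tagged enzyme overexpressed in HEK293T cells; cells treated with probe at 1 μM for 1 h. Lysates then clicked to TAMRA-azide, proteins resolved by SDS-PAGE and read by in-gel fluorescence. Expression checked by anti-myc Western blot. n = 2.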

[2] = target: T2, Palmitoyltransferase ZDHHC2 (Homo sapiens) (UniProt Q9UIJ5); assay: Binding affinity to human myc-His6-tagged zDHHC2 expressed in HEK293T cells at 1 uM measured after 1 hr by TAMRA-azide-labelled in-gel fluorescence analysis; assay type: cell-based; how it was run: as §1
T2 sequence (whole entry): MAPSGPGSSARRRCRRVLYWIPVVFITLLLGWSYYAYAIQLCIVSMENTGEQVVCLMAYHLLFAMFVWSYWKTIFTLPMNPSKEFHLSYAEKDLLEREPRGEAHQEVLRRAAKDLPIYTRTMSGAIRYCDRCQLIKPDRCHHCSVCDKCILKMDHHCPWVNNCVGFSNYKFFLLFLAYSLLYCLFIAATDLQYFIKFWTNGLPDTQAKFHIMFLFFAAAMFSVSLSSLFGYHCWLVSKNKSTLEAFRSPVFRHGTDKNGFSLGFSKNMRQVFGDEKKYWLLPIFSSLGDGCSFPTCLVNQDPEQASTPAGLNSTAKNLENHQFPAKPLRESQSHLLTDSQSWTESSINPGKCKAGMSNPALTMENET

[3] = target: T1, Palmitoyltransferase ZDHHC20 (Homo sapiens); assay: Inhibition of human myc-His6-tagged zDHHC20 expressed in HEK293T cells at 10 uM using 5-FAM-GTQGCMGLPCVVM-COOH as substrate preincubated for 1 hr followed by substrate addition and measured at 1 min interval for 2 hrs in presence of palmitoyl-CoA by fluorescence polarization assay; conditions: time 3.0 hrs
How it was run: (§2)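 Purified zDHHC20 run in the acyl-cLIP assay, an earlier adaptation by the same group. Enzyme-mediated acylation of a peptide is read as polarized fluorescence.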

[4] = Lipophilicity, log P of compound; assay type: physicochemical; conditions: octanol/water
[5] = target: T2, Palmitoyltransferase ZDHHC2 (Homo sapiens); assay: Inhibition of human myc-His6-tagged zDHHC2 expressed in HEK293T cells at 10 uM using 5-FAM-GTQGCMGLPCVVM-COOH as substrate preincubated for 30 mins followed by substrate addition and measured at 1 min interval for 2 hrs in presence of palmitoyl-CoA by fluorescence polarization assay; conditions: time 150.0 min
[6] = target: T3, Palmitoyltransferase ZDHHC20 (Homo sapiens, UniProt Q5W0Z9); assay: Inhibition of human myc-His6-tagged zDHHC20 expressed in HEK293T cells using 5-FAM-GTQGCMGLPCVVM-COOH as substrate preincubated for 1 hr followed by substrate addition and measured at 1 min interval for 2 hrs in presence of palmitoyl-CoA by fluorescence polarization assay; how it was run: as §2
T3 sequence (Q5W0Z9 whole entry): T1 sequence (whole entry)

[7] = target: T4, Palmitoyltransferase ZDHHC2 (Homo sapiens, UniProt Q9UIJ5); assay: Inhibition of human myc-His6-tagged zDHHC2 expressed in HEK293T cells using 5-FAM-GTQGCMGLPCVVM-COOH as substrate preincubated for 30 mins followed by substrate addition and measured at 1 min interval for 2 hrs in presence of palmitoyl-CoA by fluorescence polarization assay
T4 sequence (Q9UIJ5 whole entry): T2 sequence (whole entry)

| logP [4] | IC50 [6] | IC50 [7] | SMILES | also measured |
| --- | --- | --- | --- | --- |
|  |  |  | C#CCOC(=O)/C=C/C(=O)NCCCCCCCCCCCCCC | Activity [1]: Active; Activity [2]: Active |
|  |  |  | C#CCN(CCCCCCCCCCCCCC)C(=O)C=C | Activity [1]: Active; Activity [2]: Active |
| 4.55 |  |  | CCCCCCCCCCCCCCNC(=O)/C=C\C(=O)OCc1cn(CCOCCOCCOCCO)nn1 | inhibition [3]: Active |
|  | 3.43 µM |  | C#CCOC(=O)/C=C\C(=O)NCCCCCCCCCCCCCC | inhibition [5]: Active; Activity [1]: Active; Activity [2]: Active |
|  |  | 2020 nM | CCCCCCCCCCCCCCNC(=O)/C=C\C(=O)Oc1ccccc1 | inhibition [3]: 50% |
|  | 3.45 µM |  | CCCCCCCCCCCCCCN(CC#N)C(=O)/C=C\C(=O)O |  |
|  | 21.4 µM | 59900 nM | C=CC(=O)NCCCCCCCCCCCCCC |  |
|  |  |  | CCCCCCCCCCCCCCNC(=O)/C=C\C(=O)OC | inhibition [3]: Active |
| 4.1 | 1.97 µM |  | C=CC(=O)N(CC#N)CCOCCCCCCCCCCC | inhibition [5]: Active |
| 5.48 | 1.35 µM | 590 nM | C=CC(=O)N(CC#N)CCCCCCCCCCCCCC | inhibition [5]: Active |
|  | 2.87 µM | 2660 nM | CCCCCCCCCCCCCCNC(=O)/C=C\C(=O)OCC#N |  |
| 3.33 | 9.73 µM |  | CCCCCCCCCCCCCCNC(=O)/C=C\C(=O)OCc1cn(CCCNC(=O)CCNC(=O)[C@H](O)C(C)(C)CO)nn1 |  |

| SMILES | logP [4] | IC50 [6] | IC50 [7] | also measured |
| --- | --- | --- | --- | --- |
| CCCCCCCCCCCCCCC(Br)C(=O)O (centres undefined) |  | 5.55 µM | 2020 nM |  |
